Measurements reported in ChEMBL document CHEMBL1681687, “Discovery of muscarinic acetylcholine receptor antagonist and beta 2 adrenoceptor agonist (MABA) dual pharmacology molecules” (Bioorg Med Chem Lett, 2011).

What was measured:
[1] = target: Muscarinic acetylcholine receptor M3 (Homo sapiens, UniProt P20309); assay: Displacement of [3H]-N-methyl-scopolamine from human muscarinic M3 receptor after 6 hrs by cell based assay
In short: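 Human M3 receptor-expressing cell membranes incubated up to 6 h at 37 °C with 1 nM [3H]N-methyl-scopolamine and serial dilutions of compound. Buffer 10 mM Hepes, 100 mM NaCl, 10 mM MgCl2, pH 7.4 at 37 °C. IC50 from displacement converted to Ki by Cheng–Prusoff.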

[2] = target: T1, Beta-2 adrenergic receptor (Homo sapiens, UniProt P07550); assay: Agonist activity at human beta2-adrenoceptor expressed in HEK cells assessed as increase of cAMP level after 10 mins by radioimmunoassay; type: functional, cell-based, HEK293
T1 sequence (P07550 whole entry): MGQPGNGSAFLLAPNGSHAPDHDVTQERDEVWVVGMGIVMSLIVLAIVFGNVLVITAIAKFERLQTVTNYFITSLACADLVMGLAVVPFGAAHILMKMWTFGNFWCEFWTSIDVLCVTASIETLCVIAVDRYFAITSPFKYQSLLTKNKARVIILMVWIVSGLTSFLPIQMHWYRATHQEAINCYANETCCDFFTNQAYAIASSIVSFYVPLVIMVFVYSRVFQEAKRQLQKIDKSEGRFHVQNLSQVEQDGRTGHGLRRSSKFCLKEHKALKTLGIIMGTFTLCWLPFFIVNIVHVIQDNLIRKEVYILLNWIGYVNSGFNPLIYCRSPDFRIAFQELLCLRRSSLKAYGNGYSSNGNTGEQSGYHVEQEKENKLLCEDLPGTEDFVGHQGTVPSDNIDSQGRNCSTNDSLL

[3] = target: T1, Beta-2 adrenergic receptor; assay: Displacement of [3H]-dihydroalprenolol from human beta2-adrenoceptor expressed in HEK cells after 4 hrs; type: cell-based, HEK293

Muscarinic acetylcholine receptor M3, sequence (P20309 whole entry): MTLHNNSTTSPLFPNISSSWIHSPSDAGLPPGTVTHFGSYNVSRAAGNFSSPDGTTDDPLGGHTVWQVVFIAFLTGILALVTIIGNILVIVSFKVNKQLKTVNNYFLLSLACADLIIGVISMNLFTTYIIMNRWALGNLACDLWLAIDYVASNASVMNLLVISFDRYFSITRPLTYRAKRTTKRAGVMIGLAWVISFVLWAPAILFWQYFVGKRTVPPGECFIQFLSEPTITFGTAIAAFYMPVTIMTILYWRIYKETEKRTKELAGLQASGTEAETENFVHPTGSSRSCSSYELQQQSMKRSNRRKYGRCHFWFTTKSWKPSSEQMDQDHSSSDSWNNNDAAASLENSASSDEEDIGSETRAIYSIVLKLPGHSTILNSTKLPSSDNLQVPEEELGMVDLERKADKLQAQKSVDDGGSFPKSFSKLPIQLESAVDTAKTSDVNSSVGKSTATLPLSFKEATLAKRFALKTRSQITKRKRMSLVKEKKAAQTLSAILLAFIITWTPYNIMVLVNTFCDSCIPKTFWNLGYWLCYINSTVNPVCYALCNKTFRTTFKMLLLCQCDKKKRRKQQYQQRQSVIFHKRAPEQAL

Ki [1] [nM] | EC50 [2] [nM] | Ki [3] [nM] | SMILES
7 |  |  | CCCCCCCCN1CCC(OC(=O)Nc2ccccc2-c2ccccc2)CC1
9.5 |  |  | CCCCCCCCCN1CCC(OC(=O)Nc2ccccc2-c2ccccc2)CC1
67 |  |  | NCCCN1CCC(OC(=O)Nc2ccccc2-c2ccccc2)CC1
19 |  |  | NCCCCCCN1CCC(OC(=O)Nc2ccccc2-c2ccccc2)CC1
32 | 3.3 | 60 | NC(=O)C(c1ccccc1)(c1ccccc1)[C@@H]1CCN(CCCCCCCCCNCC(O)c2ccc(O)c3[nH]c(=O)ccc23)C1 (stereo not given in full)
7.5 | 8.4 | 115 | O=C(Nc1ccccc1-c1ccccc1)NC1CCN(CCCCCCCCCNCC(O)c2ccc(O)c3[nH]c(=O)ccc23)CC1 (stereo not given)
0.14 | 2.6 | 21 | O=CNc1cc([C@@H](O)CNCCCCCCCCCN2CCC(OC(=O)Nc3ccccc3-c3ccccc3)CC2)ccc1O
50 |  |  | NCCN1CCC(OC(=O)Nc2ccccc2-c2ccccc2)CC1
84 |  |  | NCCCCN1CCC(OC(=O)Nc2ccccc2-c2ccccc2)CC1
0.74 | 1.1 | 10 | O=C(Nc1ccccc1-c1ccccc1)OC1CCN(CCCCCCCNC[C@H](O)c2ccc(O)c3[nH]c(=O)ccc23)CC1
98 |  |  | NCCCCCN1CCC(OC(=O)Nc2ccccc2-c2ccccc2)CC1
1.8 |  |  | NCCCCCCCCN1CCC(OC(=O)Nc2ccccc2-c2ccccc2)CC1
14 |  |  | CCCCCN1CCC(OC(=O)Nc2ccccc2-c2ccccc2)CC1
5.1 |  |  | CCCCCCCN1CCC(OC(=O)Nc2ccccc2-c2ccccc2)CC1
0.32 | 0.32 | 3.4 | O=C(Nc1ccccc1-c1ccccc1)OC1CCN(CCCCCCCCNC[C@H](O)c2ccc(O)c3[nH]c(=O)ccc23)CC1
77 |  |  | CCCN1CCC(OC(=O)Nc2ccccc2-c2ccccc2)CC1
22 |  |  | CN1CCC(OC(=O)Nc2ccccc2-c2ccccc2)CC1
25 |  |  | CCCCCCCCCCN1CCC(OC(=O)Nc2ccccc2-c2ccccc2)CC1
48 |  |  | CCCCCCCCCCCN1CCC(OC(=O)Nc2ccccc2-c2ccccc2)CC1
4.8 |  |  | CCCCCCN1CCC(OC(=O)Nc2ccccc2-c2ccccc2)CC1
0.53 |  |  | NCCCCCCCN1CCC(OC(=O)Nc2ccccc2-c2ccccc2)CC1
17 |  |  | CCCCN1CCC(OC(=O)Nc2ccccc2-c2ccccc2)CC1
46 |  |  | O=C(Nc1ccccc1-c1ccccc1)OC1CCNCC1
1.6 |  |  | NCCCCCCCCCCN1CCC(OC(=O)Nc2ccccc2-c2ccccc2)CC1
28 | 1.3 | 19 | O=C(Nc1ccccc1-c1ccccc1)OC1CCN(CCCNC[C@H](O)c2ccc(O)c3[nH]c(=O)ccc23)CC1
0.75 |  |  | NCCCCCCCCCN1CCC(OC(=O)Nc2ccccc2-c2ccccc2)CC1
2.6 |  |  | NCCCCCCCCCCCCN1CCC(OC(=O)Nc2ccccc2-c2ccccc2)CC1
0.14 | 14 | 61 | O=C(Nc1ccccc1-c1ccccc1)OC1CCN(CCCCCCCCCNC[C@H](O)c2ccc(O)c(CO)c2)CC1
55 |  |  | CCN1CCC(OC(=O)Nc2ccccc2-c2ccccc2)CC1
2.5 |  |  | NCCCCCCCCCCCN1CCC(OC(=O)Nc2ccccc2-c2ccccc2)CC1

SMILES | Ki [1] [nM] | EC50 [2] [nM] | Ki [3] [nM]
O=C(Nc1ccccc1-c1ccccc1)O[C@H]1C[N+]2(CCCCCCCCCNCC(O)c3ccc(O)c4[nH]c(=O)ccc34)CCC1CC2 (stereo not given in full) | 140 | 8.9 | 123
C[N+]1(CCCCCCCCCNC[C@H](O)c2ccc(O)c3[nH]c(=O)ccc23)[C@@H]2C[C@H](OC(=O)C(O)(c3cccs3)c3cccs3)C[C@@H]1[C@H]1O[C@H]12 (stereo not given in full) | 4.6 | 0.9 | 36
